Results reported in ChEMBL document CHEMBL4425132, “Antibacterial and Solubility Optimization of Thiomuracin A” (J Med Chem, 2016).
Converted amounts (≈) assume the structure as drawn.

Assays:
[1] = AUC in Sprague-Dawley rat at 1 mg/kg, iv by LC-MS/MS method; type: ADME, organism-based; conditions: in vivo
Outline: (§1)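 Rats fasted overnight before dosing and for 8 hr after. Blood collected into K2-EDTA tubes and centrifuged to plasma. Plasma protein-precipitated with acetonitrile containing glyburide internal standard. Analysis by LC-MS/MS on reversed-phase C18 columns with a 5% to 95% acetonitrile gradient over ~3.5 min (0.1% formic acid in both phases).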

Enterococcus faecium = test: Antimicrobial activity against Enterococcus faecium 7130724 by broth microdilution method; type: functional
Outline: (§2)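 MICs determined by CLSI broth microdilution. Broth microdilution was used for every species tested, including the anaerobe C. difficile.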

Clostridioides difficile [2] = test: Antimicrobial activity against Clostridium difficile ATCC 43255 by broth microdilution method; type: functional; outline: as §2
Staphylococcus aureus [3] = test: Antimicrobial activity against methicillin-resistant Staphylococcus aureus by broth microdilution method; type: functional
Outline: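 Broth microdilution MIC following CLSI methods, with broth microdilution used for all species.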

Streptococcus pyogenes = test: Antimicrobial activity against Streptococcus pyogenes ATCC BAA-595 by broth microdilution method; type: functional; outline: as §2
[4] = Aqueous solubility of the compound at 20 mg/ml after 24 hrs RP-HPLC based shake flask method; type: physicochemical; conditions: aqueous medium
Outline: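 Compound samples examined for dissolution. Clear solutions were reported as >starting concentration, with pH recorded. Samples with visible particles were filtered through 0.22 µ PVDF membranes, pH recorded, and dissolved drug quantified by RP-HPLC.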

[5] = Volume of distribution at steady state in Sprague-Dawley rat at 1 mg/kg, iv by LC-MS/MS method; type: ADME, organism-based; conditions: in vivo, read-out: Vdss; outline: as §1
[6] = Clearance in Sprague-Dawley rat at 1 mg/kg, iv by LC-MS/MS method; type: ADME, organism-based; conditions: in vivo; outline: as §1
Enterococcus faecalis [7] = test: Antimicrobial activity against Enterococcus faecalis ATCC 29212 by broth microdilution method; type: functional; outline: as §2
Enterococcus faecalis [8] = test: Antimicrobial activity against Enterococcus faecalis NB04025 infected in CD1 mouse systemic infection model dosed intravenously once immediately following bacterial inoculation; type: functional; conditions: for ED50: NB04025, iv
Clostridioides difficile [9] = test: Antimicrobial activity against Clostridium difficile ATCC 43255 infected in golden Syrian hamster assessed as animal survival at 10 mg/kg, po for 5 days dosed starting 24 hrs after infection measured for 16 days; type: functional; conditions: ATCC 43255, po
Outline: (§3)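 Hamsters given a single subcutaneous clindamycin injection (10 mg/kg) on day -1. About 24 h later they were infected by oral gavage with ~7.5 x10^6 CFU/hamster. Inoculum was prepared from overnight plates resuspended in reinforced clostridial medium + 1% oxyrase. Oral dosing once daily for up to 5 days, 8 animals per dose. Animals observed twice daily for mortality, diarrhea and morbidity. Vehicle-only control group.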

[10] = Half life in Sprague-Dawley rat at 1 mg/kg, iv by LC-MS/MS method; type: ADME, organism-based; conditions: in vivo; outline: as §1
Staphylococcus aureus [11] = test: Antimicrobial activity against Staphylococcus aureus ATCC 49951 infected in CD1 mouse systemic infection model dosed intravenously 1 and 5 hrs after inoculation; type: functional; conditions: for ED50: ATCC 49951, iv
Clostridioides difficile [12] = test: Antimicrobial activity against Clostridium difficile ATCC 43255 infected in golden Syrian hamster assessed as animal survival at 25 mg/kg, po for 5 days dosed starting 24 hrs after infection measured for 16 days; type: functional; conditions: ATCC 43255, po; outline: as §3
Clostridioides difficile [13] = test: Antimicrobial activity against Clostridium difficile ATCC 43255 infected in golden Syrian hamster assessed as animal survival at 5 mg/kg, po for 5 days dosed starting 24 hrs after infection measured for 16 days; type: functional; conditions: ATCC 43255, po; outline: as §3
Staphylococcus aureus [14] = test: Antimicrobial activity against Staphylococcus aureus ATCC 49951; type: functional
Outline: (§4)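 MIC by CLSI broth microdilution against the strains used in the mouse infection model.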

Enterococcus faecalis [15] = test: Antimicrobial activity against Enterococcus faecalis NB04025; type: functional; outline: as §4
Clostridioides difficile [16] = test: Antimicrobial activity against Clostridium difficile ATCC 43255 infected in golden Syrian hamster assessed as animal survival at 20 mg/kg, po for 5 days dosed starting 24 hrs after infection measured for 16 days; type: functional; conditions: ATCC 43255, po; outline: as §3

| SMILES | MIC (Enterococcus faecium) [µg/mL] | MIC (Clostridioides difficile [2]) [µg/mL] | MIC (Staphylococcus aureus [3]) [µg/mL] | MIC (Streptococcus pyogenes) [µg/mL] | solubility thermodynamic at 24 h [4] [µg/mL] | MIC (Enterococcus faecalis [7]) [µg/mL] | ED50 (Enterococcus faecalis [8]) [mg/kg] | ED50 (Staphylococcus aureus [11]) [mg/kg] | survival at 25 mg/kg (Clostridioides difficile [12]) [%] | also measured |
| --- | --- | --- | --- | --- | --- | --- | --- | --- | --- | --- |
| Cc1sc2nc1C(=O)N[C@@H]([C@H](O)c1ccccc1)c1nc(cs1)C(=O)N[C@@H](Cc1ccc(O)cc1)C(=O)NCC(=O)N1C[C@H](O)[C@H](C)[C@H]1c1nc(cs1)-c1nc(cs1)-c1nc(-c3nc(C(=O)N[C@H]4CC[C@H](C(=O)O)CC4)cs3)ccc1-c1nc(cs1)C(=O)N[C@H]2CC(N)=O | 0.125 (≈ 0.0903 µM) | 0.03 (≈ 0.0217 µM) | 0.25 (≈ 0.181 µM) | 0.25 (≈ 0.181 µM) | 750 (≈ 542 µM) | 0.125 (≈ 0.0903 µM) | 0.71 | 3.42 |  | AUC [1]: 13.2 µM·h; Vd [5]: 0.032 L/kg; clearance [6]: 0.98 mL/min/kg; Activity (Enterococcus faecalis [8]): Dose-dependent effect; survival at 10 mg/kg (Clostridioides difficile [9]): 0%; half-life [10]: 1.8 h; Activity (Staphylococcus aureus [11]): Dose-dependent effect |
| Cc1sc2nc1C(=O)N[C@@H]([C@H](O)c1ccccc1)c1nc(cs1)C(=O)N[C@@H](Cc1ccc(O)cc1)C(=O)NCC(=O)N1C[C@H](O)[C@H](C)[C@H]1c1nc(cs1)-c1nc(cs1)-c1nc(-c3nc(C(=O)NCCCCC(=O)O)cs3)ccc1-c1nc(cs1)C(=O)N[C@H]2CC(N)=O | 0.125 (≈ 0.0921 µM) | 0.06 (≈ 0.0442 µM) | 0.5 (≈ 0.368 µM) | 0.125 (≈ 0.0921 µM) | 730 (≈ 538 µM) | 0.125 (≈ 0.0921 µM) |  |  | 13 |  |
| Cc1sc2nc1C(=O)N[C@@H]([C@H](O)c1ccccc1)c1nc(cs1)C(=O)N[C@@H](Cc1ccc(O)cc1)C(=O)NCC(=O)N1C[C@H](O)[C@H](C)[C@H]1c1nc(cs1)-c1nc(cs1)-c1nc(-c3nc(NC(=O)O[C@H]4CC[C@H](C(=O)O)CC4)cs3)ccc1-c1nc(cs1)C(=O)N[C@H]2CC(N)=O | 0.125 (≈ 0.0893 µM) | 0.03 (≈ 0.0214 µM) | 0.25 (≈ 0.179 µM) | 0.125 (≈ 0.0893 µM) | 6 (≈ 4.29 µM) | 0.125 (≈ 0.0893 µM) |  |  |  |  |
| Cc1sc2nc1C(=O)N[C@@H]([C@H](O)c1ccccc1)c1nc(cs1)C(=O)N[C@@H](Cc1ccc(O)cc1)C(=O)NCC(=O)N1C[C@H](O)[C@H](C)[C@H]1c1nc(cs1)-c1nc(cs1)-c1nc(-c3nc(C(=O)N(CCCCC(=O)O)[C@H]4CC[C@H](C(=O)O)CC4)cs3)ccc1-c1nc(cs1)C(=O)N[C@H]2CC(N)=O | 1 (≈ 0.674 µM) | 0.125 (≈ 0.0842 µM) | 2 (≈ 1.35 µM) | 0.5 (≈ 0.337 µM) | 3400 (≈ 2290 µM) | 1 (≈ 0.674 µM) |  |  |  |  |
| Cc1sc2nc1C(=O)N[C@@H]([C@H](O)c1ccccc1)c1nc(cs1)C(=O)N[C@@H](Cc1ccc(O)cc1)C(=O)NCC(=O)N1C[C@H](O)[C@H](C)[C@H]1c1nc(cs1)-c1nc(cs1)-c1nc(-c3nc(N(CCCCC(=O)O)C(=O)O[C@H]4CC[C@H](C(=O)O)CC4)cs3)ccc1-c1nc(cs1)C(=O)N[C@H]2CC(N)=O | 0.125 (≈ 0.0833 µM) | 0.06 (≈ 0.04 µM) | 0.25 (≈ 0.167 µM) | 0.125 (≈ 0.0833 µM) | 9700 (≈ 6470 µM) | 0.25 (≈ 0.167 µM) |  |  |  | survival at 5 mg/kg (Clostridioides difficile [13]): 25%; survival at 10 mg/kg (Clostridioides difficile [9]): 63% |
| Cc1sc2nc1C(=O)N[C@@H]([C@H](O)c1ccccc1)c1nc(cs1)C(=O)N[C@@H](Cc1ccc(O)cc1)C(=O)NCC(=O)N1C[C@H](O)[C@H](C)[C@H]1c1nc(cs1)-c1nc(cs1)-c1nc(-c3nc(C(N)=O)cs3)ccc1-c1nc(cs1)C(=O)N[C@H]2CC(N)=O | 0.5 (≈ 0.398 µM) | < 0.008 | 0.25 (≈ 0.199 µM) | 1 (≈ 0.795 µM) |  | 0.25 (≈ 0.199 µM) | 1.5 | 8 | 0 | MIC (Staphylococcus aureus [14]): 1 µg/mL (≈ 0.795 µM); MIC (Enterococcus faecalis [15]): 0.125 µg/mL (≈ 0.0994 µM) |
| CN[C@H](CC(C)C)C(=O)N[C@H]1C(=O)N[C@@H](CC(N)=O)C(=O)N[C@H]2C(=O)N[C@H]3C(=O)N[C@H](C(=O)N[C@H](C(=O)O)c4cc(O)cc(O)c4-c4cc3ccc4O)[C@H](O)c3ccc(c(Cl)c3)Oc3cc2cc(c3O[C@@H]2O[C@H](CO)[C@@H](O)[C@H](O)[C@H]2O[C@H]2C[C@](C)(N)[C@H](O)[C@H](C)O2)Oc2ccc(cc2Cl)[C@H]1O [VANCOMYCIN] |  |  |  |  |  |  | 7.74 | 1.1 |  | survival at 20 mg/kg (Clostridioides difficile [16]): 38% |
| CCCCCCCCCC(=O)N[C@@H](Cc1c[nH]c2ccccc12)C(=O)N[C@H](CC(N)=O)C(=O)N[C@@H](CC(=O)O)C(=O)N[C@@H]1C(=O)NCC(=O)N[C@@H](CCCN)C(=O)N[C@@H](CC(=O)O)C(=O)N[C@H](C)C(=O)N[C@@H](CC(=O)O)C(=O)NCC(=O)N[C@H](CO)C(=O)N[C@@H]([C@H](C)CC(=O)O)C(=O)N[C@@H](CC(=O)c2ccccc2N)C(=O)O[C@@H]1C |  |  |  |  |  |  | 2.6 | 0.21 |  |  |
| Cc1sc2nc1C(=O)N[C@@H]([C@H](O)c1ccccc1)c1nc(cs1)C(=O)N[C@@H](Cc1ccc(O)cc1)C(=O)NCC(=O)N1C[C@H](O)[C@H](C)[C@H]1c1nc(cs1)-c1nc(cs1)-c1nc(-c3nc(C(=O)O)cs3)ccc1-c1nc(cs1)C(=O)N[C@H]2CC(N)=O | 0.5 (≈ 0.397 µM) | 0.125 (≈ 0.0993 µM) | 2 (≈ 1.59 µM) | 0.5 (≈ 0.397 µM) | 1 (≈ 0.795 µM) | 0.5 (≈ 0.397 µM) |  |  | 75 |  |
| COCc1sc2nc1C(=O)NCC(=O)N[C@@H]([C@@H](O)c1ccccc1)c1nc(cs1)-c1nc(cs1)-c1nc(-c3nc(N(CCCCC(=O)O)C(=O)O[C@H]4CC[C@H](C(=O)O)CC4)cs3)ccc1-c1nc(cs1)C(=O)N[C@@H](CC(N)=O)C1=NC(C)=C(S1)C(=O)N[C@H]2C(C)C |  |  |  |  |  |  |  |  |  | survival at 5 mg/kg (Clostridioides difficile [13]): 71 to 75% |
